In assay [1] the target is T1, Prolyl endopeptidase (Homo sapiens) (UniProt P48147).
T1 sequence (whole entry): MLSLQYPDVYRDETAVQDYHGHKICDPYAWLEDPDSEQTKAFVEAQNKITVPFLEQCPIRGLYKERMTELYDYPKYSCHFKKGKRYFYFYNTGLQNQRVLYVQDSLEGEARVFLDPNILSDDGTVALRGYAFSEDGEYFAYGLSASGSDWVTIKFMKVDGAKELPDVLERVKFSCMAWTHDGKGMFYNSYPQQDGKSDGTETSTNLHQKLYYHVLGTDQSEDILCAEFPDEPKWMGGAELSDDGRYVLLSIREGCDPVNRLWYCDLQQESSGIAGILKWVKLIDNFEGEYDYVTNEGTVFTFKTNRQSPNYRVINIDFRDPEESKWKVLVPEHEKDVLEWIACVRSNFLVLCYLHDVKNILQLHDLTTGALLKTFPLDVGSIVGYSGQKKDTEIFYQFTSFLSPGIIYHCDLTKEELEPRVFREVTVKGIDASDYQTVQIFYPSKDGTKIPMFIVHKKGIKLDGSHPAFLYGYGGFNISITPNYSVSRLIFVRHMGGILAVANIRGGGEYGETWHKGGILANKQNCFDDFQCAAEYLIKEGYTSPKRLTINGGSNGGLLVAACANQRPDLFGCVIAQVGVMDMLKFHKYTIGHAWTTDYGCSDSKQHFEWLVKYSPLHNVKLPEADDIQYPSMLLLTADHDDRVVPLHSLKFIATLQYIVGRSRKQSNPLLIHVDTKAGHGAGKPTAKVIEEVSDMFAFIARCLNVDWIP
The experiment in a line: Inhibition of prolyl oligopeptidase in intact human astrocyte derived cells assessed as blockade of Z-Gly-Pro-AMC substrate hydrolysis at 100 uM by fluorimetric assay. An outline of the steps:
(§1)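 Intact confluent human glioblastoma (LN18, LN229, LNZ308), brain endothelial HCEC, or lung PO03 and skin PG98/5 fibroblast monolayers in PBS (pH 7.2-7.4), cells grown beforehand in DMEM with 10% FCS. Compound was diluted from methanol stock into water and preincubated 5-10 min at room temperature. Z-Gly-Pro-AMC was then added and read fluorimetrically. Duplicate wells.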

Assay [2] has as its target Dipeptidyl peptidase 4 (Homo sapiens) (UniProt P27487). The experiment in a line: Inhibition of DPP4 in intact human astrocyte derived cells assessed as blockade of Gly-Pro-AMC substrate hydrolysis at 100 uM by fluorimetric assay. In short, it runs like this:
(§2)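 Confluent intact human glioblastoma (LN18, LN229, LNZ308), brain endothelial HCEC, or lung PO03 and skin PG98/5 fibroblast monolayers kept in PBS (pH 7.2-7.4) without detergent. Compound was diluted from methanol stock into water and preincubated 5-10 min at room temperature. Gly-Pro-AMC was then added and hydrolysis read by fluorescence. Duplicate wells.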

Assay [3] has as its target T1, Prolyl endopeptidase (Homo sapiens). The experiment in a line: Inhibition of prolyl oligopeptidase in human fibroblast extracts assessed as blockade of Z-Gly-Pro-AMC substrate hydrolysis at 100 uM by fluorimetric assay. In short, it runs like this: (§3)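 Confluent human glioblastoma (LN18, LN229, LNZ308), brain endothelial HCEC, or lung PO03 and skin PG98/5 fibroblasts extracted in PBS with 0.1% Triton X-100. Compound was diluted from methanol stock into water and preincubated 5-10 min at room temperature. Z-Gly-Pro-AMC was then added and read by fluorescence. Duplicate wells.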

Assay [4] has as its target Dipeptidyl peptidase 4 (Homo sapiens) (UniProt P27487). The experiment in a line: Inhibition of DPP4 in human fibroblast extracts assessed as blockade of Gly-Pro-AMC substrate hydrolysis at 100 uM by fluorimetric assay. An outline of the steps:
(§4)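 Confluent human cells (glioblastoma LN18, LN229, LNZ308; brain endothelial HCEC; lung PO03 or skin PG98/5 fibroblasts) grown in DMEM with 4.5 g/L glucose and 10% FCS, then lysed in PBS (pH 7.2-7.4) containing 0.1% Triton X-100. Compound was diluted from methanol stock into water and preincubated 5-10 min at room temperature. Gly-Pro-AMC was then added. Duplicate wells.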

Assay [5] concerns the target T1, Prolyl endopeptidase (Homo sapiens). The experiment in a line: Inhibition of prolyl oligopeptidase in human astrocyte derived cell extracts assessed as blockade of Z-Gly-Pro-AMC substrate hydrolysis at 100 uM by fluorimetric assay. In short, it runs like this: as §3
The target is the same in assay [6]. The experiment in a line: Inhibition of prolyl oligopeptidase in intact human brain derived endothelial cells assessed as blockade of Z-Gly-Pro-AMC substrate hydrolysis at 100 uM by fluorimetric assay. As to conditions: Endothelial cell. The class given is cell-based. In short, it runs like this: as §1
For assay [7] the target is unchanged. The experiment in a line: Inhibition of prolyl oligopeptidase in human brain derived endothelial cell extracts assessed as blockade of Z-Gly-Pro-AMC substrate hydrolysis at 100 uM by fluorimetric assay. The assay is classed as cell-free. An outline of the steps:
as §3

For assay [8], the target named is Dipeptidyl peptidase 4 (Homo sapiens) (UniProt P27487). The experiment in a line: Inhibition of DPP4 in intact human brain derived endothelial cells assessed as blockade of Gly-Pro-AMC substrate hydrolysis at 100 uM by fluorimetric assay. The conditions noted are these: Endothelial cell. The class given is cell-based. In short, it runs like this:
as §2

Assay [9] shares this target. The experiment in a line: Inhibition of DPP4 in human astrocyte derived cell extracts assessed as blockade of Gly-Pro-AMC substrate hydrolysis at 100 uM by fluorimetric assay. An outline of the steps: as §4
For assay [10] the target is unchanged. The experiment in a line: Inhibition of DPP4 in intact human fibroblasts assessed as blockade of Gly-Pro-AMC substrate hydrolysis at 100 uM by fluorimetric assay. In short, it runs like this:
as §2

Assay [11] has as its target T1, Prolyl endopeptidase (Homo sapiens). The experiment in a line: Inhibition of prolyl oligopeptidase in intact human fibroblasts assessed as blockade of Z-Gly-Pro-AMC substrate hydrolysis at 100 uM by fluorimetric assay. An outline of the steps:
as §1

Assay [12] deals with Dipeptidyl peptidase 4 (Homo sapiens) (UniProt P27487). The experiment in a line: Inhibition of DPP4 in human brain derived endothelial cell extracts assessed as blockade of Gly-Pro-AMC substrate hydrolysis at 100 uM by fluorimetric assay. The assay is classed as cell-free. An outline of the steps:
as §4

In assay [13] the target is T2, Prolyl endopeptidase (Homo sapiens, UniProt P48147).
T2 sequence (P48147 whole entry): T1 sequence (whole entry)
The experiment in a line: Inhibition of prolyl oligopeptidase in intact human HCEC cells assessed as blockade of Z-Gly-Pro-AMC substrate hydrolysis by fluorimetric assay. The assay is classed as cell-based.

The target in assay [14] is T2, Prolyl endopeptidase. The experiment in a line: Inhibition of prolyl oligopeptidase in intact human LNZ308 cells assessed as blockade of Z-Gly-Pro-AMC substrate hydrolysis by fluorimetric assay. The assay is classed as cell-based.
For assay [15], the target named is T2, Prolyl endopeptidase. The experiment in a line: Inhibition of prolyl oligopeptidase in human LN229 cell extracts assessed as blockade of Z-Gly-Pro-AMC substrate hydrolysis by fluorimetric assay.
Assay [16] has as its target T2, Prolyl endopeptidase. The experiment in a line: Inhibition of prolyl oligopeptidase in human HCEC cell extracts assessed as blockade of Z-Gly-Pro-AMC substrate hydrolysis by fluorimetric assay. The class given is cell-free.
For assay [17], the target named is T2, Prolyl endopeptidase. The experiment in a line: Inhibition of prolyl oligopeptidase in intact human LN229 cells assessed as blockade of Z-Gly-Pro-AMC substrate hydrolysis by fluorimetric assay. The class given is cell-based.
Assay [18] has as its target T2, Prolyl endopeptidase. The experiment in a line: Inhibition of prolyl oligopeptidase in human LNZ308 cell extracts assessed as blockade of Z-Gly-Pro-AMC substrate hydrolysis by fluorimetric assay.

Activity calls are given as the source filed them. The calls are words filed in the database; no cut-off is given here.

The inhibition is the share of the control response that was lost under treatment. By IC50 is commonly meant the concentration at which inhibition is half-maximal.

Sequence of Dipeptidyl peptidase 4 (Homo sapiens) (P27487 whole entry, looked up): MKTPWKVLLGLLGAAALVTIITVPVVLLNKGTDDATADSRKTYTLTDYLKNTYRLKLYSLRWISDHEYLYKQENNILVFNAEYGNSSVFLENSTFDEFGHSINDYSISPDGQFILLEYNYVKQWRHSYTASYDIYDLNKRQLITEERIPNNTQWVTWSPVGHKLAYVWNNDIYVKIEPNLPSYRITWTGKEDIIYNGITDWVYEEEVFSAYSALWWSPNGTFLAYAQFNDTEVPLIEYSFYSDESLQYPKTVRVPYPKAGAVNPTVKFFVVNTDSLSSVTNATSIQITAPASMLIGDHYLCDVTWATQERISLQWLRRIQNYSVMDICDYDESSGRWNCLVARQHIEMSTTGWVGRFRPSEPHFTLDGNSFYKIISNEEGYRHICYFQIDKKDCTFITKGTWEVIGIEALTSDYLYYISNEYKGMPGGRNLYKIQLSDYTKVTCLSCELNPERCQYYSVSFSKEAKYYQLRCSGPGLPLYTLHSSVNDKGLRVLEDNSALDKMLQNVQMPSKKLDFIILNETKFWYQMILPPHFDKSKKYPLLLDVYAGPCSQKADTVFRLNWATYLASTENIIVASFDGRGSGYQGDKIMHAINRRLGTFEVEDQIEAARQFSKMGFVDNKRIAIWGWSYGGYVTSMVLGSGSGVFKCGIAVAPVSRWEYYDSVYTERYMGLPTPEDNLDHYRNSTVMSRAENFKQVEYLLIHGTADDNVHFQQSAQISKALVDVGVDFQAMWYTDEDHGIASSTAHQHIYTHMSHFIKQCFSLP

On to `N#C[C@@H]1CO[C@H]2C[C@@H](NC(=O)OCc3ccccc3)C(=O)N12`, for which the inhibition entry in assay [1], in assay [2], in [4], in assay [5], in assay [6] and in [7] was “inactive” each time. The inhibition entry in assay [8], in [9], in assay [10] and in assay [12] was “inactive” throughout. The inhibition in assay [3] and in assay [11] was 10% throughout.

Turning to `C[C@H]1O[C@H]2C[C@@H](NC(=O)OCc3ccccc3)C(=O)N2[C@@H]1C#N`, the inhibition result in assay [1], in assay [2], in [3], in [4], in assay [8] and in [9] was “inactive” each time. The inhibition result in assay [10], in assay [11] and in assay [12] was “inactive” throughout. In addition, the inhibition in [5], in [6] and in assay [7] was 10% each time.

As for `N#C[C@@H]1CO[C@H]2C[C@H](NC(=O)OCc3ccccc3)C(=O)N12`, the inhibition entry in [1], in [2], in assay [4], in assay [5], in assay [6] and in assay [7] was “inactive” throughout. The inhibition entry in [8], in [9], in [10] and in [12] was “inactive” throughout. The inhibition in assay [3] and in assay [11] was 10% each time.

With `N#C[C@H]1CS[C@@H]2C[C@@H](NC(=O)OCc3ccccc3)C(=O)N12`, the inhibition result in [1], in assay [2], in assay [4], in assay [8], in [9] and in assay [10] was “inactive” throughout. The inhibition result in assay [11] and in assay [12] was “inactive” throughout. Further, the inhibition is 10% in assay [3], 10% in [5], 10% in assay [6] and over 50% in assay [7].

Take `N#CC1CCSC2CC(NC(=O)OCc3ccccc3)C(=O)N12` (racemic): the inhibition entry in [1], in assay [2], in [4], in assay [5], in [6] and in [7] was “inactive” in each case. In addition, the inhibition entry in assay [8], in assay [9], in assay [10], in assay [11] and in assay [12] was “inactive” in each case. Also, the inhibition in assay [3] is 10%.

Regarding `NC(=O)[C@@H]1CS[C@H]2C[C@H](NC(=O)OCc3ccccc3)C(=O)N21`, the inhibition entry in assay [1], in assay [2], in assay [3], in assay [4], in [5] and in assay [6] was “inactive” in each case. Also, the inhibition entry in [7], in assay [8], in assay [9], in assay [10], in [11] and in assay [12] was “inactive” throughout.

In the case of `COC(=O)[C@@H]1CS[C@H]2C[C@@H](NC(=O)OCc3ccccc3)C(=O)N21`, the inhibition result in assay [1], in [2], in [4], in assay [5], in assay [6] and in [7] was “inactive” in each case. The inhibition result in [8], in assay [9], in [10] and in assay [12] was “inactive” in each case. Moreover, the inhibition in [3] and in assay [11] was 10% in each case.

Turning to `C[C@H]1O[C@H]2C[C@H](NC(=O)OCc3ccccc3)C(=O)N2[C@@H]1C#N`, the inhibition entry in [1], in [2], in [3], in assay [4], in assay [8] and in assay [9] was “inactive” each time. Moreover, the inhibition result in assay [10], in assay [11] and in [12] was “inactive” in each case. The inhibition in assay [5], in [6] and in [7] was 10% throughout.

Turning to `CC(C)(C)OC(=O)N1CCC[C@H]1C#N`, the inhibition entry in assay [1], in [2], in [3], in assay [4], in assay [5] and in assay [6] was “inactive” in each case. Further, the inhibition entry in assay [7], in [8], in [9], in assay [10], in [11] and in assay [12] was “inactive” throughout.

With `N#C[C@@H]1CS[C@H]2C[C@@H](NC(=O)OCc3ccccc3)C(=O)N12`, the 50% inhibitory concentration (IC50) was determined as 1300 nM at Prolyl endopeptidase [13]; 2500 nM on Prolyl endopeptidase [14]; 500 nM on Prolyl endopeptidase [15]; 700 nM at Prolyl endopeptidase [16]; 2000 nM on Prolyl endopeptidase [17]; 200 nM on Prolyl endopeptidase [18]. Further, the inhibition result in [2], in [4], in assay [8], in assay [9], in [10] and in [12] was “inactive” throughout.

Source of the values: ChEMBL document CHEMBL1153716, “Constrained peptidomimetics reveal detailed geometric requirements of covalent prolyl oligopeptidase inhibitors” (J Med Chem, 2009).
